In brackets after ≈: the same amount, converted by molar mass.
Key:
[1] = Solubility at pH 5.0; format: physicochemical; details: buffer
[2] = Metabolic stability in rat liver S9 fraction assessed as compound remaining after 60 mins; format: ADME, subcellular; details: read-out: Activity
[3] = AUC in rat at 2 mg/kg, po; format: ADME, organism-based; design: dose 2 mg/kg, route oral; details: plasma
[4] = Drug level in mesenteric fat tissue of cynomolgus monkey at 10 mg/kg, po after 2 hrs; format: ADME, organism-based, Macaca fascicularis, Adipose tissue; design: dose 10 mg/kg, route oral; details: read-out: Drug uptake
Summary of the method: (§1)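 Cynomolgus monkeys were given single oral doses of 0.4, 2 or 10 mg/kg in 1% methylcellulose plus 1% Tween 80 in sterile water, with 3 animals per dose group and a vehicle group of 4. Plasma and mesenteric fat were collected 2 h post-dose. Compound level in each matrix was measured by LC/MS/MS.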

[5] = Plasma concentration in cynomolgus monkey at 0.4 mg/kg, po after 2 hrs; format: ADME, organism-based, Macaca fascicularis; design: dose 0.4 mg/kg, route oral; summary of the method: as §1
[6] = Plasma concentration in cynomolgus monkey at 2 mg/kg, po after 2 hrs; format: ADME, organism-based, Macaca fascicularis; design: dose 2 mg/kg, route oral; summary of the method: as §1
[7] = Plasma concentration in cynomolgus monkey at 10 mg/kg, po after 2 hrs; format: ADME, organism-based, Macaca fascicularis; design: dose 10 mg/kg, route oral; summary of the method: as §1
[8] = Drug level in mesenteric fat tissue of cynomolgus monkey at 2 mg/kg, po after 2 hrs; format: ADME, organism-based, Macaca fascicularis, Adipose tissue; design: dose 2 mg/kg, route oral; details: read-out: Drug uptake; summary of the method: as §1
[9] = Drug level in mesenteric fat tissue of cynomolgus monkey at 0.4 mg/kg, po after 2 hrs; format: ADME, organism-based, Macaca fascicularis, Adipose tissue; design: dose 0.4 mg/kg, route oral; details: read-out: Drug uptake; summary of the method: as §1
[10] = Oral bioavailability in rat; format: ADME, organism-based; details: in vivo
[11] = Clearance in rat; format: ADME, organism-based; details: in vivo
[12] = target: Cytochrome P450 3A4 (Homo sapiens, UniProt P08684)
Chain of Cytochrome P450 3A4 (P08684 whole entry): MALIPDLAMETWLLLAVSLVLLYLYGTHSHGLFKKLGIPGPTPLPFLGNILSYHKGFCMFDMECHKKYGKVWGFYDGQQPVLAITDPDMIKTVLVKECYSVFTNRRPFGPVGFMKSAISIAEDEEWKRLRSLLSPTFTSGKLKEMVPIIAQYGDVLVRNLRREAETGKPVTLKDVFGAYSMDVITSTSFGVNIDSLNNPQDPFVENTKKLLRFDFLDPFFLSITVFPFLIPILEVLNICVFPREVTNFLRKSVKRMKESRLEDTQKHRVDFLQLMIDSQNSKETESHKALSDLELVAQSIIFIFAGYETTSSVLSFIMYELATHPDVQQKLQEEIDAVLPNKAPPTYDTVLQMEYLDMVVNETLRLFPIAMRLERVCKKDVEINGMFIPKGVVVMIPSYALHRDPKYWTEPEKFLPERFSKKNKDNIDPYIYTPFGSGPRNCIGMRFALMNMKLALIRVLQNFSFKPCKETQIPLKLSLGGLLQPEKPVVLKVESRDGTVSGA

[13] = target: Voltage-gated inwardly rectifying potassium channel KCNH2 (Homo sapiens, UniProt Q12809)
Chain of Voltage-gated inwardly rectifying potassium channel KCNH2 (Q12809 whole entry): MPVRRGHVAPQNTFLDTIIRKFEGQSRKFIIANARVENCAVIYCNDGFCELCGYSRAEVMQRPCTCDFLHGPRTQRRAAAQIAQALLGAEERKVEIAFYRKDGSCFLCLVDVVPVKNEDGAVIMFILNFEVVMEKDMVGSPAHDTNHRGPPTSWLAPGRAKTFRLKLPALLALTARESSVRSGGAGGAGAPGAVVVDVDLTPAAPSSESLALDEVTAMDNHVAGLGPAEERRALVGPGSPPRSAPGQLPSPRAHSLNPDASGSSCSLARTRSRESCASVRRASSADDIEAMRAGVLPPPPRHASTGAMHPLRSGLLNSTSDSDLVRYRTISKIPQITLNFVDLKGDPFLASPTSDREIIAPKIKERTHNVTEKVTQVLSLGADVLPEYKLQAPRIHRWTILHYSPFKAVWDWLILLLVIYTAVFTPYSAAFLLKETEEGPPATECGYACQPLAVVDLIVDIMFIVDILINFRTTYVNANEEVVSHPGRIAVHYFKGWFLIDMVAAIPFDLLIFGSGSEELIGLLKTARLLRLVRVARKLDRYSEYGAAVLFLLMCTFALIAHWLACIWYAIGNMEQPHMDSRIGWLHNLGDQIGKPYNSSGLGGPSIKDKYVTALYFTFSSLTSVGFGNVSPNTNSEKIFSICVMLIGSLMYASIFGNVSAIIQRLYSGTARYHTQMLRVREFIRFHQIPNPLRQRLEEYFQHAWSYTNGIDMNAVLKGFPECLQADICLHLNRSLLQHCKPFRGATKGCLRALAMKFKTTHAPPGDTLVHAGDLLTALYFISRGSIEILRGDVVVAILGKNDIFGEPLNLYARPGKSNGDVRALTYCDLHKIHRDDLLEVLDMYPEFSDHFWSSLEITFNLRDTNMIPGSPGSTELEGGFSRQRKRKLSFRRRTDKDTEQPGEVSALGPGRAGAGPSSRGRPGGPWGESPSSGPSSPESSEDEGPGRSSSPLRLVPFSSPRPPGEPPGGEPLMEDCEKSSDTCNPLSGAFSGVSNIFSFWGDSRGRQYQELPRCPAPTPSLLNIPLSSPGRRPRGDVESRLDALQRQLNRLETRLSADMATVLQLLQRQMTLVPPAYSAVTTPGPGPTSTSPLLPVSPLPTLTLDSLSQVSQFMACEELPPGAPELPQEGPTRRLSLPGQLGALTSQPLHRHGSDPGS

Row | SMILES | solubility [1] | remaining at 1 h [2] | also measured
1 | C[C@@H]1CN(Cc2ccnc3ccccc23)CCN1S(=O)(=O)c1ccc(C(C)(C)C)cc1 | 1 µg/mL (≈ 2.29 µM) |  | 
2 | C[C@@H]1CN(CC2(c3cccnc3)CCCC2)CCN1S(=O)(=O)c1ccc(C(C)(O)C(F)(F)F)cc1 (stereo not given in full) |  | 60% | 
3 | CC(C)(C)c1ccc(S(=O)(=O)N2CCN(c3ccc([N+](=O)[O-])cc3)CC2)cc1 | 0.5 µg/mL (≈ 1.24 µM) |  | AUC [3]: 29.8 ng·h/mL
4 | C[C@@H]1CN(CC2(c3ccncc3)CCC2)CCN1S(=O)(=O)c1ccc(C(C)(O)C(F)(F)F)cc1 (stereo not given in full) |  | 54% | 
5 | C[C@@H]1CN(c2ccc([N+](=O)[O-])cc2)CCN1S(=O)(=O)c1ccc(C(C)(C)C)cc1 | 1.8 µg/mL (≈ 4.31 µM) |  | 
6 | C[C@@H]1CN(CC2(C(N)=O)CC2)CCN1S(=O)(=O)c1ccc([C@](C)(O)C(F)(F)F)cc1 |  |  | concentration at 2 h [4]: 40700 nM; concentration at 2 h [5]: 29 nM; AUC [3]: 638 ng·h/mL; concentration at 2 h [6]: 349 nM; concentration at 2 h [7]: 503 nM; concentration at 2 h [8]: 2780 nM; concentration at 2 h [9]: 105 nM
7 | C[C@@H]1CN(CC2(c3cccnc3)CCC2)CCN1S(=O)(=O)c1ccc(C(C)(O)C(F)(F)F)cc1 (stereo not given in full) |  | 61% | 
8 | C[C@@H]1CN(CCCc2ccncc2)CCN1S(=O)(=O)c1ccc(C(C)(C)C)cc1 | 39 µg/mL (≈ 93.8 µM) |  | 
9 | C[C@@H]1CN(CC(F)(F)c2cccnc2)CCN1S(=O)(=O)c1ccc(C(C)(O)C(F)(F)F)cc1 (stereo not given in full) |  | 46% | 
10 | C[C@@H]1CN(CCc2ccncc2)CCN1S(=O)(=O)c1ccc(C(C)(O)C(F)(F)F)cc1 (stereo not given in full) |  | 59% | 
11 | C[C@@H]1CN(CC2(c3ccncc3)CCCC2)CCN1S(=O)(=O)c1ccc(C(C)(O)C(F)(F)F)cc1 (stereo not given in full) |  | 43% | 
12 | CC(c1ccncc1)N1CCN(S(=O)(=O)c2ccc(C(C)(C)C)cc2)[C@H](C)C1 (stereo not given in full) | 20.8 µg/mL (≈ 51.8 µM) |  | 
13 | C[C@@H]1CN(Cc2ccncc2)CCN1S(=O)(=O)c1ccc(C(C)(C)C)cc1 | 18.1 µg/mL (≈ 46.7 µM) |  | 
14 | C[C@@H]1CN(CC2(c3cccnc3)CC2)CCN1S(=O)(=O)c1ccc(C(C)(O)C(F)(F)F)cc1 (stereo not given in full) |  | 50% | 
15 | C[C@@H]1CN(CC2(c3ccncc3)CC2)CCN1S(=O)(=O)c1ccc(C(C)(O)C(F)(F)F)cc1 (stereo not given in full) |  | 80% | bioavailability [10]: 60%; clearance [11]: 35 mL/min/kg; IC50 [12]: 1.7 µM; IC50 [13]: 0.44 µM
16 | C[C@@H]1CN(CC(F)(F)c2ccncc2)CCN1S(=O)(=O)c1ccc(C(C)(O)C(F)(F)F)cc1 (stereo not given in full) |  | 40% | 
17 | C[C@@H]1CN(CCc2ccncc2)CCN1S(=O)(=O)c1ccc(C(C)(C)C)cc1 | 21.8 µg/mL (≈ 54.3 µM) |  | 
18 | C[C@@H]1CN(CCc2cccnc2)CCN1S(=O)(=O)c1ccc(C(C)(O)C(F)(F)F)cc1 (stereo not given in full) |  | 67% | 
19 | C[C@@H]1CN(CCc2ccccn2)CCN1S(=O)(=O)c1ccc(C(C)(O)C(F)(F)F)cc1 (stereo not given in full) |  | 28% | 
